# Assay results published in publication PMC5487498 (World Journal of Gastroenterology, 2017).
# How the values were obtained:
# Test in all cases: MTS cell proliferation/viability assay
# [1] = test system: CaCo-2; assay type: cell-based, human; settings: read-out: IC50 CaCo-2, 72 h incubation
# How it was run: (§1)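 Cells were seeded at 10 × 10^3 cells/well and exposed 24 h later to test compound at 100, 50, 10, 5, 1 and 0.1 μmol/L for 72 h. MTS was then added for 2 h and absorbance read at 490 nm, with untreated control taken as 100%. HCT116 was grown in RPMI 1640; Caco-2 and murine 3T3 fibroblasts in high-glucose DMEM with pyruvate, 10% FBS and penicillin/streptomycin, at 37 °C and 5% CO2.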
# [2] = test system: 3T3; assay type: cell-based, murine; settings: read-out: IC50 3T3, 72 h incubation, non-cancer fibroblasts
# How it was run: as §1
# [3] = test system: HCT116; assay type: cell-based, human; settings: read-out: IC50 HCT116, 72 h incubation
# How it was run: as §1
SMILES,IC50 [1] [µM],IC50 [2] [µM],IC50 [3] [µM]
"COC1N(OC)c2ccccc2C12CN=C(Nc1ccc(C(F)(F)F)cc1)S2 (racemic) [Compound K-452, (±)-cis-1,2-dimethoxy-2’-(4-trifluoromethylphenylamino)spiro{indoline-3,5’[4’,5’]dihydrothiazol}]",> 100,> 100,> 100
"COC1N(OC)c2ccc(F)cc2C12CN=C(SC)S2 (racemic) [Compound K-462, (±)-cis-5-fluoro-1-methoxyspirobrassinolmethylether]",> 100,> 100,> 100
"CON1C(=O)C2(CN=C(Nc3ccc(Br)cc3)S2)c2ccccc21 (racemic) [Compound K-463, (±)-1-methoxy-2’-(4-bromophenylamino)spiro{indoline-3,5’-[4’,5’]-dihydrothiazol}-2-one]",74.18 ± 0.001,61.1 ± 2.25,33 ± 2.67
"CON1C(=O)C2(CN=C(Nc3ccc(C(F)(F)F)cc3)S2)c2ccccc21 (racemic) [Compound K-465, (±)-1-methoxy-2’-(4-trifluoromethylphenylamino)spiro{indoline-3,5’-[4’,5’]-dihydrothiazol}-2-one]",35.7 ± 6.49,34.9 ± 2.01,33.7 ± 2.78
"CON1C(=O)C2(CN=C(Nc3ccc(C)cc3)S2)c2ccccc21 (racemic) [Compound K-466, (±)-1-methoxy-2’-(4-methylphenylamino)spiro{indoline-3,5’-[4’,5’]-dihydrothiazol}-2-one]",> 100,> 100,> 100
"CC(C)(C)OC(=O)N1c2ccccc2C2(CN=C(Nc3ccc(Cl)cc3)S2)C1N1CCCCC1 (racemic) [Compound K-467, trans-(±)-1-(terc-buthoxycarbonyl)-2-(1-piperidyl)-2’-(4-chlorophenylamino)spiro{indoline-3,5’-[4’,5’]dihydrothiazol}]",> 100,> 100,> 100
"CC(C)(C)OC(=O)N1c2ccccc2C2(CN=C(Nc3ccc(C(F)(F)F)cc3)S2)C1N1CCCCC1 (racemic) [Compound K-471, trans-(±)-1-(terc-buthoxycarbonyl)-2-(1-piperidyl)-2’-(4-trifluoromethylphenylamino)spiro{indoline-3,5’-[4’,5’]dihydrothiazol}]",> 100,> 100,> 100
"CSC(=O)NCc1c[nH]c2ccc(F)cc12 [Compound K-455, 5-fluorobrassitin]",> 100,> 100,> 100
"COn1cc(CNC(=O)SC)c2cc(F)ccc21 [Compound K-459, 5-fluoro-1-methoxybrassitin]",> 100,> 100,> 100
